ChEMBL document CHEMBL1123215, “Arginine-vasopressin analogues with high antidiuretic/vasopressor selectivity. Synthesis, biological activity, and receptor binding affinity of arginine-vasopressin analogues with substitutions in positions 1, 2, 4, 7, and 8” (J Med Chem, 1986)
Positions of bridges follow the written chain, without caps; N, C: chain ends. Non-standard residues stand in square brackets, D forms with d. Residues, ends and D or L forms follow the SMILES beside them. NMeA = CN[C@@H](C)C(=O)O; Mpa = O=C(O)CCS; Sar = CNCC(=O)O

Columns and labels:
Vasopressin V1 receptor = Vasopressin V1 receptor (Rattus norvegicus, UniProt P48974+P30560); experiment: Binding affinity against plasma membrane from rat liver
In short: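 Rat liver plasma membranes, competition against [3H]AVP, 30 min incubation, bacitracin (1 mg/mL) in standard medium. Apparent KD and slope factor b from weighted nonlinear least-squares logistic fit of displacement curves; mean ±SE of two experiments.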

Vasopressin V2 receptor = Vasopressin V2 receptor (Bos taurus, UniProt P48044); experiment: Binding affinity against plasma membrane from bovine kidney inner medulla; type: tissue-based
In short: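 Competition binding with [3H]AVP to plasma membranes, 30 min incubation; for rat liver membranes the standard medium included bacitracin (1 mg/mL). Apparent KD and slope factor b from weighted nonlinear least-squares fit of displacement curves to logistic curves; [3H]AVP parameters from direct binding. Mean ±SE of two experiments.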

Rattus norvegicus [1] = experiment: Compound was tested for the vasopressor activity against phenoxybenzamine treated rats, after intravenous injection.; type: functional
In short: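 Pressor response measured in rats pretreated with phenoxybenzamine.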

Rattus norvegicus [2] = experiment: Compound was tested for the antidiuretic activity against hydrated anaesthetized rats, after intravenous injection.; type: functional, Urine
In short: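 Hydrated, anaesthetized rats given intravenous injection; effect measured as change in urine conductivity, with arginine-vasopressin as standard.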

[3] = Ratio of antidiuretic potency vs vasopressor potency; type: functional, Urine
In short: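 Antidiuretic potency from urine conductivity change in hydrated anaesthetized rats after i.v. injection, vasopressor potency in phenoxybenzamine-treated rats, arginine-vasopressin as standard; ratio of the two potencies.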

Vasopressin V2 receptor, sequence (P48044 whole entry): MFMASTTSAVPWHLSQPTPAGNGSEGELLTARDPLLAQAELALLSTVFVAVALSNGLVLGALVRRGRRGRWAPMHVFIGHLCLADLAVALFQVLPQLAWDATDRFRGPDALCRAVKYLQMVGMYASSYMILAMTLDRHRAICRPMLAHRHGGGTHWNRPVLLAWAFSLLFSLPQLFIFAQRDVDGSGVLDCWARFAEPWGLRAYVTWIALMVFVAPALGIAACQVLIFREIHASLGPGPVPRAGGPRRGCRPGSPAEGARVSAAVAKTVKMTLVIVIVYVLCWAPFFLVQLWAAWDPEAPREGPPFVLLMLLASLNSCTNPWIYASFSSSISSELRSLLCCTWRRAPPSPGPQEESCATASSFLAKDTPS

| Compound | Kd (Vasopressin V1 receptor) [nM] | Kd (Vasopressin V2 receptor) [nM] | Potency (Rattus norvegicus [1]) [IU mg-1] | Potency (Rattus norvegicus [2]) [IU mg-1] | Ratio [3] |
| --- | --- | --- | --- | --- | --- |
| C[C@@H](C(=O)N[C@H](CCCN=C(N)N)C(=O)NCC(N)=O)N(C)C(=O)[C@@H]1CSSCCC(=O)N[C@@H](Cc2ccc(O)cc2)C(=O)N[C@@H](Cc2ccccc2)C(=O)N[C@@H](CCC(N)=O)C(=O)N[C@@H](CC(N)=O)C(=O)N1 [listing 1 of 2 here] | 290 | 51 | – | – | – |
| CN(CC(=O)N[C@@H](CCCN=C(N)N)C(=O)NCC(N)=O)C(=O)[C@@H]1CSSC[C@H](N)C(=O)N[C@@H](Cc2ccc(O)cc2)C(=O)N[C@@H](Cc2ccccc2)C(=O)N[C@@H](CCC(N)=O)C(=O)N[C@@H](CC(N)=O)C(=O)N1 | – | – | 3.6 | 188 | 52 |
| CN(CC(=O)N[C@H](CCCN=C(N)N)C(=O)NCC(N)=O)C(=O)[C@@H]1CSSCCC(=O)N[C@@H](Cc2ccc(O)cc2)C(=O)N[C@@H](Cc2ccccc2)C(=O)N[C@@H](CCC(N)=O)C(=O)N[C@@H](CC(N)=O)C(=O)N1 [listing 1 of 2 here] | 160 | 8.7 | – | – | – |
| C[C@@H](C(=O)N[C@H](CCCN=C(N)N)C(=O)NCC(N)=O)N(C)C(=O)[C@@H]1CSSC[C@H](N)C(=O)N[C@@H](Cc2ccc(O)cc2)C(=O)N[C@@H](Cc2ccccc2)C(=O)N[C@@H](CCC(N)=O)C(=O)N[C@@H](CC(N)=O)C(=O)N1 [listing 1 of 2 here] | 280 | 21 | – | – | – |
| CC(C)[C@@H]1NC(=O)[C@H](Cc2ccccc2)NC(=O)[C@H](Cc2ccc(O)cc2)NC(=O)[C@@H](N)CSSC[C@@H](C(=O)N(C)CC(=O)N[C@@H](CCCN=C(N)N)C(=O)NCC(N)=O)NC(=O)[C@H](CC(N)=O)NC1=O (H-CYFVNC[Sar]RG-NH2; disulfide 1-6) | – | – | 34.7 | 270 | 8 |
| CN(CC(=O)N[C@@H](CCCN=C(N)N)C(=O)NCC(N)=O)C(=O)[C@@H]1CSSC[C@H](N)C(=O)N[C@@H](Cc2ccccc2)C(=O)N[C@@H](Cc2ccccc2)C(=O)N[C@@H](CCC(N)=O)C(=O)N[C@@H](CC(N)=O)C(=O)N1 (H-CFFQNC[Sar]RG-NH2; disulfide 1-6) | – | – | 0.17 | 39.6 | 230 |
| CC(C)[C@@H]1NC(=O)[C@H](Cc2ccccc2)NC(=O)[C@H](Cc2ccc(O)cc2)NC(=O)CCSSC[C@@H](C(=O)N(C)CC(=O)N[C@@H](CCCN=C(N)N)C(=O)NCC(N)=O)NC(=O)[C@H](CC(N)=O)NC1=O ([Mpa]YFVNC[Sar]RG-NH2; disulfide 1-6) [listing 1 of 2 here] | – | – | 0.4 | 552 | 1380 |
| C[C@@H](C(=O)N[C@H](CCCN=C(N)N)C(=O)NCC(N)=O)N(C)C(=O)[C@@H]1CSSCCC(=O)N[C@@H](Cc2ccc(O)cc2)C(=O)N[C@@H](Cc2ccccc2)C(=O)N[C@@H](CCC(N)=O)C(=O)N[C@@H](CC(N)=O)C(=O)N1 [listing 2 of 2 here] | – | – | 0.07 | 368.5 | 5260 |
| CC(C)[C@H]1NC(=O)[C@H](Cc2ccccc2)NC(=O)[C@@H](Cc2ccc(O)cc2)NC(=O)CCSSC[C@@H](C(=O)N(C)[C@@H](C)C(=O)N[C@@H](CCCN=C(N)N)C(=O)NCC(N)=O)NC(=O)[C@H](CC(N)=O)NC1=O | 53 | 9.4 | 0.69 | 103 | 150 |
| C[C@@H](C(=O)N[C@H](CCCN=C(N)N)C(=O)NCC(N)=O)N(C)C(=O)[C@@H]1CSSC[C@H](N)C(=O)N[C@@H](Cc2ccc(O)cc2)C(=O)N[C@@H](Cc2ccccc2)C(=O)N[C@@H](CCC(N)=O)C(=O)N[C@@H](CC(N)=O)C(=O)N1 [listing 2 of 2 here] | – | – | 0.11 | 69 | 630 |
| CC(C)[C@@H]1NC(=O)[C@H](Cc2ccccc2)NC(=O)[C@H](Cc2ccc(O)cc2)NC(=O)CCSSC[C@@H](C(=O)N(C)CC(=O)N[C@@H](CCCN=C(N)N)C(=O)NCC(N)=O)NC(=O)[C@H](CC(N)=O)NC1=O ([Mpa]YFVNC[Sar]RG-NH2; disulfide 1-6) [listing 2 of 2 here] | 27 | 1.4 | – | – | – |
| CN(CC(=O)N[C@H](CCCN=C(N)N)C(=O)NCC(N)=O)C(=O)[C@@H]1CSSCCC(=O)N[C@@H](Cc2ccc(O)cc2)C(=O)N[C@@H](Cc2ccccc2)C(=O)N[C@@H](CCC(N)=O)C(=O)N[C@@H](CC(N)=O)C(=O)N1 [listing 2 of 2 here] | – | – | 0.01 | 214.5 | 2145 |
| CN(CC(=O)N[C@H](CCCN=C(N)N)C(=O)NCC(N)=O)C(=O)[C@@H]1CSSC[C@H](N)C(=O)N[C@@H](Cc2ccc(O)cc2)C(=O)N[C@@H](Cc2ccccc2)C(=O)N[C@@H](CCC(N)=O)C(=O)N[C@@H](CC(N)=O)C(=O)N1 [listing 1 of 2 here] | – | – | 0.04 | 56 | 1400 |
| CC(C)[C@@H]1NC(=O)[C@H](Cc2ccccc2)NC(=O)[C@H](Cc2ccc(O)cc2)NC(=O)[C@@H](N)CSSC[C@@H](C(=O)N(C)[C@@H](C)C(=O)N[C@@H](CCCNC(=N)N)C(=O)NCC(N)=O)NC(=O)[C@H](CC(N)=O)NC1=O (H-CYFVNC[NMeA]RG-NH2; disulfide 1-6) | 310 | 33 | – | – | – |
| CN(CC(=O)N[C@H](CCCN=C(N)N)C(=O)NCC(N)=O)C(=O)[C@@H]1CSSC[C@H](N)C(=O)N[C@@H](Cc2ccc(O)cc2)C(=O)N[C@@H](Cc2ccccc2)C(=O)N[C@@H](CCC(N)=O)C(=O)N[C@@H](CC(N)=O)C(=O)N1 [listing 2 of 2 here] | 420 | 10 | – | – | – |
| CN(CC(=O)N[C@@H](CCCNC(=N)N)C(=O)NCC(N)=O)C(=O)[C@@H]1CSSC[C@H](N)C(=O)N[C@@H](Cc2ccccc2)C(=O)N[C@@H](Cc2ccccc2)C(=O)N[C@@H](CCC(N)=O)C(=O)N[C@@H](CC(N)=O)C(=O)N1 (H-CFFQNC[Sar]RG-NH2; disulfide 1-6) | 170 | 44 | – | – | – |
| CC(C)[C@@H]1NC(=O)[C@H](Cc2ccccc2)NC(=O)[C@H](Cc2ccc(O)cc2)NC(=O)[C@@H](N)CSSC[C@@H](C(=O)N(C)CC(=O)N[C@@H](CCCNC(=N)N)C(=O)NCC(N)=O)NC(=O)[C@H](CC(N)=O)NC1=O (H-CYFVNC[Sar]RG-NH2; disulfide 1-6) | 110 | 9.4 | – | – | – |
| N=C(N)NCCC[C@H](NC(=O)[C@@H]1CCCN1C(=O)[C@@H]1CSSC[C@H](N)C(=O)N[C@@H](Cc2ccc(O)cc2)C(=O)N[C@@H](Cc2ccccc2)C(=O)N[C@@H](CCC(N)=O)C(=O)N[C@@H](CC(N)=O)C(=O)N1)C(=O)NCC(N)=O [VASOPRESSIN] | – | – | – | 323 | – |
| C[C@@H](C(=O)N[C@@H](CCCN=C(N)N)C(=O)NCC(N)=O)N(C)C(=O)[C@@H]1CSSC[C@H](N)C(=O)N[C@@H](Cc2ccccc2)C(=O)N[C@@H](Cc2ccccc2)C(=O)N[C@@H](CCC(N)=O)C(=O)N[C@@H](CC(N)=O)C(=O)N1 (H-CFFQNC[NMeA]RG-NH2; disulfide 1-6) [listing 1 of 2 here] | 110 | 110 | – | – | – |
| C[C@@H](C(=O)N[C@@H](CCCN=C(N)N)C(=O)NCC(N)=O)N(C)C(=O)[C@@H]1CSSC[C@H](N)C(=O)N[C@@H](Cc2ccccc2)C(=O)N[C@@H](Cc2ccccc2)C(=O)N[C@@H](CCC(N)=O)C(=O)N[C@@H](CC(N)=O)C(=O)N1 (H-CFFQNC[NMeA]RG-NH2; disulfide 1-6) [listing 2 of 2 here] | – | – | 0.57 | 14.5 | 25 |
| C[C@@H](C(=O)N[C@@H](CCCN=C(N)N)C(=O)NCC(N)=O)N(C)C(=O)[C@@H]1CSSC[C@H](N)C(=O)N[C@@H](Cc2ccc(O)cc2)C(=O)N[C@@H](Cc2ccccc2)C(=O)N[C@@H](CCC(N)=O)C(=O)N[C@@H](CC(N)=O)C(=O)N1 | – | – | 10.6 | 343 | 32 |
